pEC50, pIC50: −log10 of the molar value. ≈ marks a conversion by molar mass, not a printed value.
What was measured:
[1] = Inhibition of HIV1 JRFL gp120/CD4 interaction in human HeLa67 cells assessed as inhibition of viral entry after 3 days by luciferase reporter gene assay; type: cell-based
In short: (§1)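 HeLa 67 cells (HeLa expressing CD4, CCR5 and CXCR4; DMEM, 10% heat-inactivated FBS, penicillin/streptomycin) were plated at 10^5 cells/well the day before infection. They were then infected with HIV LAI-Δenv-luc pseudotyped with JRFL or LAI envelope, in the presence of 10-step 3-fold DMSO serial dilutions (30 mM stocks), run in duplicate. After 3 days at 37 C, firefly luciferase was read. EC50 was from a one-site fit.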

[2] = Inhibition of HIV1 LAI gp120/CD4 interaction in human HeLa67 cells assessed as inhibition of viral entry after 3 days by luciferase reporter gene assay; type: cell-based; in short: as §1
[3] = Metabolic stability in human liver microsomes assessed as half life; type: ADME, Microsome
[4] = Cytotoxicity against human MT2 cells after 3 days by XTT assay; type: cell-based
In short: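 Uninfected MT-2 cells were exposed to 10-step 3-fold serial compound dilutions (30 mM DMSO stocks), run in parallel with the antiviral assay. Cell health was read by XTT after 3 days. CC50 was fitted with the same one-site equation as EC50.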

[5] = Permeability across human Caco-2 cell membrane at pH 6.5; type: ADME, cell-based; conditions: Caco-2, pH 6.5, read-out: permeability
[6] = Lipophilicity, log D at pH 6.5; type: physicochemical; conditions: buffer
In short: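 Log D was measured by the octanol/water shake-flask method using phosphate buffered solution, pH 6.5.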

Cytochrome P450 3A4 [7] = target: T1, Cytochrome P450 3A4 (Homo sapiens, UniProt P08684); test: Inhibition of recombinant CYP3A4 using 7-benzyloxyresorufin as substrate; type: ADME
Cytochrome P450 3A4 [8] = target: T1, Cytochrome P450 3A4; test: Inhibition of recombinant CYP3A4 using benzyloxy-4-(trifluoromethyl)coumarin as substrate; type: ADME
Cytochrome P450 2C9 = Cytochrome P450 2C9 (Homo sapiens, UniProt P11712); test: Inhibition of recombinant CYP2C9; type: ADME
Cytochrome P450 2D6 = Cytochrome P450 2D6 (Homo sapiens, UniProt P10635); test: Inhibition of recombinant CYP2D6; type: ADME
Cytochrome P450 2C19 = Cytochrome P450 2C19 (Homo sapiens, UniProt P33261); test: Inhibition of recombinant CYP2C19; type: ADME
Cytochrome P450 1A2 = target: T2, Cytochrome P450 1A2 (Homo sapiens, UniProt P05177); test: Inhibition of recombinant CYP1A2; type: ADME
T2 sequence (P05177 whole entry): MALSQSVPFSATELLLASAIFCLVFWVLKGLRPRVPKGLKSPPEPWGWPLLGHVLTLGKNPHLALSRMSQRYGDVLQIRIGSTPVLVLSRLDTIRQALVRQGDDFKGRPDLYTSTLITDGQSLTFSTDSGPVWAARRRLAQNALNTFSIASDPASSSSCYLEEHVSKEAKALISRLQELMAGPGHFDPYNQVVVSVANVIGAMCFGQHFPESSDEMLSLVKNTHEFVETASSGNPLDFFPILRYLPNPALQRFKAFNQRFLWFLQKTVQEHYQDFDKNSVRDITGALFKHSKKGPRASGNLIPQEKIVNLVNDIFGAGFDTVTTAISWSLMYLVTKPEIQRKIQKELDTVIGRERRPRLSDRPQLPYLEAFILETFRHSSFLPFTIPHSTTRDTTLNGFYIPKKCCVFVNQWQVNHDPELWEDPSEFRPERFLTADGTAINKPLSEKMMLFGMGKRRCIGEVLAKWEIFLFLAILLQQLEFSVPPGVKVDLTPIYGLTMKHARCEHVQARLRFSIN

[9] = Aqueous solubility of crystalline form of compound in buffer solution of pH 6.5 at 25 degC; type: physicochemical
In short: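 Solubility of the crystalline solid was measured 24-72 h after adding it to phosphate buffered solution, pH 6.5, at room temperature.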

[10] = target: Voltage-gated inwardly rectifying potassium channel KCNH2 (Homo sapiens, UniProt Q12809); test: Inhibition of human ERG by channel flux assay
Voltage-gated inwardly rectifying potassium channel KCNH2, sequence (Q12809 whole entry): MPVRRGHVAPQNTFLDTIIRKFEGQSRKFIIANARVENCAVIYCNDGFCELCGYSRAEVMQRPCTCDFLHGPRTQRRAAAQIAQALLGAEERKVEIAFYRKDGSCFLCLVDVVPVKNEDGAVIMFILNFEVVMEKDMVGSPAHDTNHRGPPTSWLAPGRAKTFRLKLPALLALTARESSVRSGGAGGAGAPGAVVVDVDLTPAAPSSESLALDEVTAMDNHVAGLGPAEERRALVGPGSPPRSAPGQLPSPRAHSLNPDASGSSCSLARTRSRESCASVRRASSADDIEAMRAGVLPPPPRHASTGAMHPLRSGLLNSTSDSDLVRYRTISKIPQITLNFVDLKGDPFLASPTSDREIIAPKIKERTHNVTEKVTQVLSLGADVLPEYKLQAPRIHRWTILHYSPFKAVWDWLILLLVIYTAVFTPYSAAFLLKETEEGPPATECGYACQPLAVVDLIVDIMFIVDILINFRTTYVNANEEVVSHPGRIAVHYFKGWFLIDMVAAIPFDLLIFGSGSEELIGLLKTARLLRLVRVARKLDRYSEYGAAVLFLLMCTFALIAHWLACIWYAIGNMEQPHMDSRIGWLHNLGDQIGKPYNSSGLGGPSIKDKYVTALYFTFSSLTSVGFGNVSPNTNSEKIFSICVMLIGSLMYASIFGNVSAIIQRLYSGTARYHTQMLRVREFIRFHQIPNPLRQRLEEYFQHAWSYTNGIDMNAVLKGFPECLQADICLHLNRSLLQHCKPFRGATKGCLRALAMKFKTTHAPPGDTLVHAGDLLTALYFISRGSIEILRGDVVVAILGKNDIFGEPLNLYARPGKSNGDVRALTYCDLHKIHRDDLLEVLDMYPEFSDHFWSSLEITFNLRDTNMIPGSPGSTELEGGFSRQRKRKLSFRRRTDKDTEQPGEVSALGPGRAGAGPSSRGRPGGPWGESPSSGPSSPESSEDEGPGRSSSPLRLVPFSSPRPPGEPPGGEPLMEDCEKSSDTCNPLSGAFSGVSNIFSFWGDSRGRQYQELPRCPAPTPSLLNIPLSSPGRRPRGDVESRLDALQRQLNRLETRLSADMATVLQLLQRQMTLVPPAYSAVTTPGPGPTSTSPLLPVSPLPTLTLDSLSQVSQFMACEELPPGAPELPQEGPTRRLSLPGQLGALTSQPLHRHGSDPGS

Cytochrome P450 2C19, sequence (P33261 whole entry): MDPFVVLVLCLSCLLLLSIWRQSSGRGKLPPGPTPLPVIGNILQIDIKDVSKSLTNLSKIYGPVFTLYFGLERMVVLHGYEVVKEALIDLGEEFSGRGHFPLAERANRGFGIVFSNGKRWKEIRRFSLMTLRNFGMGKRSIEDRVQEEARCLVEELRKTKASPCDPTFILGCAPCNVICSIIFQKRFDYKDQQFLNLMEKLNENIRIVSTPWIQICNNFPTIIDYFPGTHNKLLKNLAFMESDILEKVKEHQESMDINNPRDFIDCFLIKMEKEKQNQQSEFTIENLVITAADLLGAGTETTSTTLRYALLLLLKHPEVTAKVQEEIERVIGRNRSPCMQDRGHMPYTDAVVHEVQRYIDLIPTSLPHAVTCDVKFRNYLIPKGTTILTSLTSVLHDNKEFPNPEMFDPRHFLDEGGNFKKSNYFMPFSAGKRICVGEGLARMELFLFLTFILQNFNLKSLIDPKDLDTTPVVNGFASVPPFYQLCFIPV
Cytochrome P450 2C9, sequence (P11712 whole entry): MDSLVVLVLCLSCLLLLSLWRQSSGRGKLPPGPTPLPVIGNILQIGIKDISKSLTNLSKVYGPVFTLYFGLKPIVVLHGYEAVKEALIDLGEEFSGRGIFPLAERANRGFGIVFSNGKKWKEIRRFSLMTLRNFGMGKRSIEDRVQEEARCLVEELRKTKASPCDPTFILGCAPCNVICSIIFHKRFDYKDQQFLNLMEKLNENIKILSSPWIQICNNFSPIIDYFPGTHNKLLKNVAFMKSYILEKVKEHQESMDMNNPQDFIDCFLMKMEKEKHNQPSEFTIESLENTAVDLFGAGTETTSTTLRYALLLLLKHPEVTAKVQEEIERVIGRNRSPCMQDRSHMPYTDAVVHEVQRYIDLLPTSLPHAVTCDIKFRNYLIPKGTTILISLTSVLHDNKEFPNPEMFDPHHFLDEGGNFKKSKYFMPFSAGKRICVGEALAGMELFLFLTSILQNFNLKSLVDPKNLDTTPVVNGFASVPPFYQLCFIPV
Cytochrome P450 2D6, sequence (P10635 whole entry): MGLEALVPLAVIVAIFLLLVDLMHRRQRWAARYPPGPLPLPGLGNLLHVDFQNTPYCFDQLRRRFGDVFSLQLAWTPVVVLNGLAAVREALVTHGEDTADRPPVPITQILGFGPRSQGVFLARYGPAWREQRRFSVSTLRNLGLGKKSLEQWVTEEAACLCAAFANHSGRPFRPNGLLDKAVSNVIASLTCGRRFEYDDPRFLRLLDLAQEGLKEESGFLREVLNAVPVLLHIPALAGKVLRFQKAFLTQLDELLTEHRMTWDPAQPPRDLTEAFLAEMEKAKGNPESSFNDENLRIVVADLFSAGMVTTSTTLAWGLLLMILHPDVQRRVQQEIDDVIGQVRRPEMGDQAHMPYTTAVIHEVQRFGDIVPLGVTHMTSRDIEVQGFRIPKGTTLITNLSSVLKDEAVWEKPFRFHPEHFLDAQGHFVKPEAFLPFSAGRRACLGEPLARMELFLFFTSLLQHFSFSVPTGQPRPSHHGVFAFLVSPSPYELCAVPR
T1 sequence (P08684 whole entry): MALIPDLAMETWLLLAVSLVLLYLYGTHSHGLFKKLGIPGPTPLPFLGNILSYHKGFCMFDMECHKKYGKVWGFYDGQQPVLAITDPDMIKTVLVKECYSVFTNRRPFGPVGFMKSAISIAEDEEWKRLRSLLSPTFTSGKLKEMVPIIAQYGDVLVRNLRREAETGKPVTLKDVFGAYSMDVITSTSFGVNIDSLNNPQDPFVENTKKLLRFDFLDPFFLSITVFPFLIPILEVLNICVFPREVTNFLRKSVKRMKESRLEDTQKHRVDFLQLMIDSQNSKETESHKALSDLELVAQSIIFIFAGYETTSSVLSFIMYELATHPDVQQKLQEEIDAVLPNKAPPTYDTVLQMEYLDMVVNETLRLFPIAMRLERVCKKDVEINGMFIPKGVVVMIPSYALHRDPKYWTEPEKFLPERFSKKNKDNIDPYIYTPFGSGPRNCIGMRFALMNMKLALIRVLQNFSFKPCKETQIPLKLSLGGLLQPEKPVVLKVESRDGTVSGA

| pEC50 [1] | pEC50 [2] | half-life [3] [min] | Papp [5] [×10⁻⁶ cm/s] | logD [6] | pIC50 (Cytochrome P450 3A4 [7]) | pIC50 (Cytochrome P450 3A4 [8]) | pIC50 (Cytochrome P450 2C9) | pIC50 (Cytochrome P450 2D6) | pIC50 (Cytochrome P450 2C19) | pIC50 (Cytochrome P450 1A2) | solubility [9] [µg/mL] | SMILES | CC50 at 72 h [4] [µM] | pIC50 [10] |
| --- | --- | --- | --- | --- | --- | --- | --- | --- | --- | --- | --- | --- | --- | --- |
| 8.40 | 8.31 | 16.9 | 16.9 | 1.9 | < 4.40 | < 4.40 | 5.28 | 5.32 | 5.59 | < 4.40 | 16 (≈ 42.6 µM) | C[C@@H]1CN(C(=O)c2ccccc2)CCN1C(=O)C(=O)c1c[nH]c2ccccc12 | 200 | < 4.10 |
| 7.67 |  | 38.5 | < 1.5 | 1.5 | < 4.40 | < 4.40 | 4.77 | 4.42 | 5.14 | < 4.40 | 487 (≈ 1290 µM) | C[C@@H]1CN(C(=O)c2ccccc2)CCN1C(=O)C(=O)c1c[nH]c2cnccc12 | > 300 | < 4.10 |
| 8.80 |  | > 100 | 7.6 | 0.9 | < 4.40 | < 4.40 | < 4.40 | < 4.40 | 4.44 | < 4.40 | 932 (≈ 2480 µM) | C[C@@H]1CN(C(=O)c2ccccc2)CCN1C(=O)C(=O)c1c[nH]c2cccnc12 | > 300 | < 4.10 |
| 6.24 |  | > 100 | 1.9 | 1.2 |  |  | < 4.40 | < 4.40 | 4.77 | < 4.40 | 419 (≈ 1110 µM) | C[C@@H]1CN(C(=O)c2ccccc2)CCN1C(=O)C(=O)c1c[nH]c2ccncc12 | > 300 | < 4.10 |

— ChEMBL document CHEMBL1156066 (J Med Chem, 2009)
